Assay results reported in PubChem BioAssay AID651654 (Broad Institute, 2012).
Where “and” joins values, the source holds several entries; their conditions need not be identical. Equal entries are not always repeated. The whole screen tested about 360,000 compounds, of which about 740 (0.21%) were called active. The sample holds actives, similar compounds and a random draw of the others, so the mix is not that of the screen.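 The calls were made as follows: active = mean lysis activity across replicates of at least 80%, whatever share of replicates individually reach that level; inactive = mean lysis activity below 80%.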 Where a structure was tested more than once in an assay, its records may differ in their call.

Assay: fungicidal lysis via adenylate kinase leakage – AK release luminescence, single concentration, primary screen (AID 651654)
Conditions: C. neoformans lysis, 4 h, at 15 µM, stronger effect = higher value, normalised: neutral wells 0, clomiphene wells 100
Outline: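 Test system: log-phase Cryptococcus neoformans yeast cells; Quantity: yeast cell density of 5 × 10^6 cells/mL; Buffer or medium: YPD; Doses: single compound concentration per well; Timing: 4 h at 37 °C static, read 1 h later; Measured by: AK luminescence; Read-out basis: lysis from increased AK signal; Control set: Clomiphene as positive control.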

SMILES | lysis activity
CO[C@@H]1CN(C)C(=O)c2cc(NC(=O)C3CC3)ccc2OC[C@@H](C)N(Cc2ccc(F)cc2)C[C@@H]1C | 1.45% (inactive)
Cc1noc(C)c1NC(=O)Nc1ccc2c(c1)C(=O)N([C@@H](C)CO)C[C@@H](C)[C@H](CN(C)C)O2 | -2.64% (inactive)
Cc1noc(C)c1S(=O)(=O)Nc1ccc2c(c1)C(=O)N([C@@H](C)CO)C[C@@H](C)[C@@H](CN(C)Cc1ccccc1)OCCCC[C@H](C)O2 | 96.8% (active)
Cc1noc(C)c1S(=O)(=O)Nc1ccc2c(c1)C(=O)N([C@@H](C)CO)C[C@H](C)[C@H](CN(C)CC1CCCCC1)OCCCC[C@H](C)O2 | 1.9% (inactive)
Cc1ccccc1CN(C)C[C@H]1OCc2cn(nn2)CCCC(=O)N([C@@H](C)CO)C[C@H]1C | 96.6% (active)
COc1ccc(NC(=O)N[C@@H]2C=C[C@H](CC(=O)NC3CCC3)O[C@@H]2CO)cc1 | -0.593% (inactive)
C[C@H](CO)N1C[C@H](C)[C@@H](CN(C)C(=O)c2cccc(F)c2)Oc2cc(-c3cncnc3)ccc2S1(=O)=O | 4.59% (inactive) and 104% (active) and -0.371% (inactive)
C[C@@H]1CN([C@H](C)CO)C(=O)CCCn2cc(nn2)CO[C@@H]1CN(C)Cc1ccccc1C(=O)O | -0.638% (inactive)
CO[C@@H]1CN(C)C(=O)c2cc(NC(=O)Nc3ccc(F)cc3)ccc2OC[C@@H](C)NC[C@@H]1C | -3.48% (inactive)
C[C@@H]1CN([C@H](C)CO)C(=O)c2cc(NC(=O)CCCN(C)C)ccc2O[C@H]1CN(C)Cc1ccc(C(=O)O)cc1 | -1.44% (inactive)
CCCC#Cc1cnc2c(c1)C(=O)N([C@H](C)CO)C[C@H](C)[C@H](CN(C)C(=O)c1cnccn1)O2 | -1.04% (inactive)
C[C@@H]1CCCCO[C@@H](CN(C)S(C)(=O)=O)[C@H](C)CN([C@@H](C)CO)C(=O)c2cc(NS(=O)(=O)c3cccs3)ccc2O1 | 0.965% (inactive)
COc1cccc(S(=O)(=O)Nc2ccc3c(c2)[C@@H]2C[C@H](CC(=O)NC4CCCCC4)O[C@H](CO)[C@@H]2O3)c1 | 116% (active)
C[C@H]1CN([C@@H](C)CO)C(=O)c2cccc(NS(=O)(=O)c3cn(C)cn3)c2O[C@@H]1CN(C)CC1CCCCC1 | 82.6% (active)
C[C@@H]1CCCCO[C@H](CN(C)C(=O)NC2CCCCC2)[C@@H](C)CN([C@H](C)CO)C(=O)c2cc(NS(C)(=O)=O)ccc2O1 | 3.91% (inactive)
CO[C@H]1CN(C)C(=O)c2ccc(NC(=O)C3CC3)cc2OC[C@@H](C)N(Cc2ccc(F)cc2)C[C@@H]1C | 95.3% (active)
CC(C)NC(=O)N(C)C[C@H]1Oc2c(NC(=O)c3ccncc3)cccc2C(=O)N([C@@H](C)CO)C[C@H]1C | -2.5% (inactive)
CCC(=O)N(C)C[C@@H]1Oc2ncc(C#CCc3ccccc3)cc2C(=O)N([C@H](C)CO)C[C@H]1C | 1.55% (inactive)
CC(C)NC(=O)N[C@H]1CC[C@H](CC(=O)NC2Cc3ccccc3C2)O[C@H]1CO | -0.817% (inactive)
CCCNC(=O)[C@@H]1[C@@H](CO)[C@@H]2Cn3c(cccc3=O)[C@H]1N2C(=O)Nc1cc(F)ccc1F | 92.3% (active)
O=C(C1CCC1)N1CCCCN2[C@H](CO)[C@H](c3ccc(-c4cccc(F)c4)cc3)[C@H]2C1 | 4.53% (inactive)

SMILES | lysis activity
CN1c2ccc(C3=CCCCC3)cc2[C@H]2[C@H](CCN2S(=O)(=O)c2ccccc2)[C@@H]1CO | 0.27% (inactive)
Cc1noc(C)c1NC(=O)Nc1ccc2c(c1)C(=O)N([C@@H](C)CO)C[C@H](C)[C@H](CN(C)S(=O)(=O)c1ccc(Cl)cc1)O2 | 96.2% (active)
CNC(=O)C[C@H]1CC[C@H]2[C@H](COc3ccc(NC(=O)c4cc(C)on4)cc3C(=O)N2C)O1 | 83.7% (active)
O=C(C[C@@H]1C[C@H]2c3cc(NC(=O)C4CCOCC4)ccc3O[C@H]2[C@@H](CO)O1)NCCN1CCCCC1 | 60.8% (inactive)
O=C(C[C@H]1CC[C@H](NC(=O)C2CCC2)[C@@H](CO)O1)Nc1nccs1 | 5.79% (inactive)
COc1ccccc1C#Cc1ccc2c(c1)O[C@H](CN(C)Cc1cccnc1)[C@@H](C)CN([C@H](C)CO)S2(=O)=O | 3.3% (inactive)
N#C[C@H]1[C@H](c2ccc(-c3ccccc3)cc2)[C@@H](CO)N1C(=O)Cc1ccccc1 | 0.774% (inactive)
C[C@H]1CN([C@@H](C)CO)C(=O)c2ccccc2-c2ccccc2CO[C@H]1CN(C)S(=O)(=O)c1cccc(C#N)c1 | 82.9% (active)
C[C@@H](NC(=O)C[C@@H]1C=C[C@@H](NC(=O)CN2CCOCC2)[C@H](CO)O1)c1ccccc1 | 13.5% (inactive)
Cc1noc(C)c1S(=O)(=O)Nc1ccc2c(c1)CC(=O)N([C@@H](C)CO)C[C@H](C)[C@@H](CN(C)S(=O)(=O)c1cn(C)cn1)O2 | 117% (active)
COCC(=O)N(C)C[C@H]1Oc2cc(C#C[C@@H](C)O)ccc2S(=O)(=O)N([C@H](C)CO)C[C@H]1C | 9.52% (inactive)
Cc1cc(C(=O)Nc2ccc3c(c2)C(=O)N(C)[C@@H]2CC[C@@H](CC(=O)NC4CCCC4)O[C@@H]2CO3)no1 | 1.38% (inactive)
C[C@@H]1CN([C@@H](C)CO)C(=O)c2cccc(NC(=O)C3CC3)c2O[C@@H]1CN(C)C | 80.7% (active)
COc1cccc(S(=O)(=O)Nc2ccc3c(c2)[C@H]2C[C@H](CC(=O)N4CCCCC4)O[C@@H](CO)[C@H]2O3)c1 | -2.67% (inactive)
CO[C@H]1CN(C)C(=O)c2cc(NC(=O)C3CC3)ccc2OC[C@@H](C)N(Cc2cc(F)ccc2F)C[C@H]1C | 0.743% (inactive)
CC(=O)N1[C@H](CN(CC2CCC2)C(=O)CN(C)C)[C@@H](c2ccccc2)[C@@H]1CO | -2.74% (inactive)
C[C@@H]1CCCCO[C@H](CN(C)C(=O)Nc2ccc(C(F)(F)F)cc2)[C@@H](C)CN([C@@H](C)CO)C(=O)c2cc(NC(=O)Nc3cccc4ccccc34)ccc2O1 | -0.038% (inactive)
C[C@@H]1CN([C@@H](C)CO)C(=O)Cc2cc(NS(=O)(=O)c3cccs3)ccc2O[C@@H]1CN(C)S(=O)(=O)c1ccc(F)cc1 | -1.3% (inactive)
COc1cccc(S(=O)(=O)Nc2ccc3c(c2)[C@H]2C[C@H](CC(=O)O)O[C@H](CO)[C@H]2O3)c1 | -0.106% (inactive)
COc1ccccc1-c1ccc2n(c1=O)C[C@@H]1[C@@H](CO)[C@H](C(=O)NCc3ccccc3Cl)N[C@H]21 | -0.428% (inactive)
COCC(=O)Nc1ccc2c(c1)C(=O)N(C)[C@@H]1CC[C@@H](CC(=O)NCc3cccc(F)c3)O[C@@H]1CO2 | 1.56% (inactive)

SMILES | lysis activity
CC(=O)N1[C@H](CO)[C@@H](c2ccc(-c3ccc(F)cc3)cc2)[C@H]1CNC(=O)C1CC1 | -1.15% (inactive)
CO[C@@H]1CN(C)C(=O)c2cc(NC(=O)Nc3cccc(F)c3)ccc2OC[C@H](C)N(C)C[C@@H]1C | 98.7% (active)
O=C(c1ccncc1)N1CC[C@@H]2[C@H]1c1cc(Br)ccc1N[C@@H]2CO | -16.8% (inactive)
CC(C)C#Cc1ccc2c(c1)O[C@H](CN(C)Cc1ccccc1)[C@H](C)CN([C@@H](C)CO)S2(=O)=O | 14.5% (inactive)
CCN1[C@@H]2c3ccc(C4=CCCC4)c(=O)n3C[C@@H]2[C@@H](CO)[C@@H]1C(=O)NCc1ccccn1 | 1.37% (inactive)
O=C(C[C@@H]1CC[C@H](NC(=O)Nc2ccc(F)cc2)[C@H](CO)O1)NCc1ccccn1 | -0.684% (inactive)
COc1ccc(S(=O)(=O)N(C)C[C@@H]2Oc3ccc(NC(=O)CCC(F)(F)F)cc3C(=O)N([C@@H](C)CO)C[C@H]2C)cc1 | 2.26% (inactive)
C[C@H](NC(=O)C[C@@H]1C=C[C@H](NC(=O)CN2CCOCC2)[C@H](CO)O1)c1ccccc1 | 131% (active)
CCC(=O)Nc1ccc2c(c1)C(=O)N(C)C[C@H](OC)[C@H](C)CN(Cc1ccccc1F)[C@H](C)CO2 | 3.58% (inactive)
C/C=C/c1ccc([C@H]2[C@@H](CO)N(C(C)=O)[C@H]2CN(C)S(C)(=O)=O)cc1 | -1.56% (inactive)
COc1ccc(NC(=O)Nc2ccc3c(c2)C(=O)N([C@H](C)CO)C[C@@H](C)[C@H](CN(C)C(=O)Nc2ccc(C(F)(F)F)cc2)OCCCC[C@@H](C)O3)cc1 | 1.63% (inactive)
C[C@@H]1CN([C@@H](C)CO)S(=O)(=O)c2ccc(C#Cc3ccc(F)cc3)cc2O[C@@H]1CN(C)CC1CC1 | 0.211% (inactive)
C[C@H](CO)N1C[C@H](C)[C@H](CN(C)C)Oc2ncc(C#Cc3ccc(F)cc3)cc2C1=O | 5.93% (inactive) and 8.34% (inactive)
C[C@H]1CN([C@@H](C)CO)C(=O)c2cccc(NC(=O)Nc3ccccc3)c2O[C@@H]1CN(C)S(C)(=O)=O | 0.333% (inactive)
COc1ccc(CN(C)C[C@@H]2OCCCC[C@H](C)Oc3ccc(NC(=O)c4ccccc4)cc3C(=O)N([C@H](C)CO)C[C@H]2C)cc1 | -1.71% (inactive)
C/C=C/c1ccc([C@H]2[C@@H](CNC(=O)NC(C)C)N(C(=O)C3CCC3)[C@H]2CO)cc1 | -1.4% (inactive)
C[C@@H]1CN([C@H](C)CO)C(=O)c2cc(NS(=O)(=O)c3cn(C)cn3)ccc2O[C@@H](C)CCCCO[C@H]1CN(C)C | 109% (active)
C[C@H](CO)N1C[C@H](C)[C@@H](CN(C)CC2CCOCC2)Oc2ncc(C#Cc3ccc(F)cc3)cc2C1=O | 1.59% (active)
CCCN(C)C[C@@H]1OCCCC[C@H](C)Oc2ccc(NS(=O)(=O)c3ccc(C)cc3)cc2C(=O)N([C@H](C)CO)C[C@@H]1C | 98.4% (active)
